ChEMBL document CHEMBL1681672, “Antitumor agents 283. Further elaboration of desmosdumotin C analogs as potent antitumor agents: activation of spindle assembly checkpoint as possible mode of action” (2011)
pEC50: −log10 of the molar value. The source made the active and inactive calls. The calls are words filed in the database; no cut-off is given here.

Key:
MCF7 = assay: Antiproliferative activity against human MCF7 cells after 3 days by sulforhodamine B assay; type: functional; settings: MCF7, 72 h, read-out: ED50 (the source's name)
KB = assay: Antiproliferative activity against human KB cells after 3 days by sulforhodamine B assay; type: functional; settings: 72 h, read-out: ED50 (the source's name)
Procedure, shortened: (§1)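 Cells were seeded from freshly trypsinized suspensions at 1500–7500 cells/well and dosed from DMSO-diluted stock. After 3 days of culture, attached cells were fixed with cold 50% TCA and stained with 0.4% SRB. Bound dye was solubilized and absorbance read at 562 nm. ED50 is the concentration giving 50% growth reduction versus untreated cells, averaged from at least three independent determinations. Cells were grown in RPMI-1640 with 25 mM HEPES, 10% FBS and kanamycin.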

PC-3 = assay: Antiproliferative activity against human PC3 cells after 3 days by sulforhodamine B assay; type: functional; settings: for pEC50: PC-3, 72 h, read-out: ED50 (the source's name); procedure, shortened: as §1
A549 = assay: Antiproliferative activity against human A549 cells after 3 days by sulforhodamine B assay; type: functional; settings: A549, 72 h, read-out: ED50 (the source's name); procedure, shortened: as §1
HepG2 = assay: Antiproliferative activity against human HepG2 cells after 3 days by sulforhodamine B assay; type: functional; settings: for pEC50: HepG2, 72 h, read-out: ED50 (the source's name); procedure, shortened: as §1
1A9 = assay: Antiproliferative activity against human 1A9 cells after 3 days by sulforhodamine B assay; type: functional; settings: 1A9, 72 h, read-out: ED50 (the source's name); procedure, shortened: as §1
HCT-8 = assay: Antiproliferative activity against human HCT8 cells after 3 days by sulforhodamine B assay; type: functional; settings: HCT-8, 72 h, read-out: ED50 (the source's name); procedure, shortened: as §1
[1] = Antiproliferative activity against human KBVIN cells expressing P-glycoprotein after 3 days by sulforhodamine B assay; type: functional; settings: 72 h, read-out: ED50 (the source's name); procedure, shortened: as §1
[2] = Upregulation of MAD2L1 transcript in human CL1-5 cells at 0.05 ug/ml after 24 hrs by semi-quantitative RT-PCR; type: functional, cell-based
Procedure, shortened: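 CL1-5 cells were seeded at 2.5×10^5 per 60 mm dish and grown 48 h in RPMI with 10% FBS at 37 °C in 5% CO2. Cells then received DMSO or 0.05 μg/mL compound for 24 h. Total RNA was extracted with TRIzol and MAD2L1 was amplified by RT-PCR, with Gβ-like as the control transcript, and bands were compared on gel.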

[3] = Effect on CDK1 mRNA expression in human CL1-5 cells at 0.05 ug/ml after 24 hrs by Affymetrix GeneChip microarray relative to DMSO control
[4] = Effect on dynactin mRNA expression in human CL1-5 cells at 0.05 ug/ml after 24 hrs by RT-PCR relative to DMSO control; type: functional
[5] = Effect on NEK2A mRNA expression in human CL1-5 cells at 0.05 ug/ml after 24 hrs by Affymetrix GeneChip microarray relative to DMSO control
[6] = Effect on dynein1 mRNA expression in human CL1-5 cells at 0.05 ug/ml after 24 hrs by RT-PCR relative to DMSO control; type: functional
[7] = Effect on Aurora A mRNA expression in human CL1-5 cells at 0.05 ug/ml after 24 hrs by Affymetrix GeneChip microarray relative to DMSO control
[8] = Antiproliferative activity against human CL1-5 cells; type: functional; settings: read-out: ED50 (the source's name)
[9] = Effect on Aurora B mRNA expression in human CL1-5 cells at 0.05 ug/ml after 24 hrs by Affymetrix GeneChip microarray relative to DMSO control
[10] = Effect on cyclinB mRNA expression in human CL1-5 cells at 0.05 ug/ml after 24 hrs by RT-PCR relative to DMSO control; type: functional
[11] = Effect on separase mRNA expression in human CL1-5 cells at 0.05 ug/ml after 24 hrs by RT-PCR relative to DMSO control; type: functional
[12] = Effect on KNSL1 mRNA expression in human CL1-5 cells at 0.05 ug/ml after 24 hrs by RT-PCR relative to DMSO control; type: functional
[13] = Effect on MAD2 mRNA expression in human CL1-5 cells at 0.05 ug/ml after 24 hrs by RT-PCR relative to DMSO control; type: functional
[14] = Effect on securin mRNA expression in human CL1-5 cells at 0.05 ug/ml after 24 hrs by RT-PCR relative to DMSO control; type: functional
[15] = Effect on MAD1 mRNA expression in human CL1-5 cells at 0.05 ug/ml after 24 hrs by RT-PCR relative to DMSO control; type: functional

| pEC50 (MCF7) | pEC50 (KB) | pEC50 (PC-3) | pEC50 (A549) | pEC50 (HepG2) | pEC50 (HCT-8) | Compound | pEC50 (1A9) | pEC50 [1] | also measured |
| --- | --- | --- | --- | --- | --- | --- | --- | --- | --- |
| 5.36 | 5.32 | 4.91 | 5.77 | 4.87 | 5.10 | CCCC1=C(OCC(C)C)C(CCC)(CCC)C(=O)/C(=C(O)\C=C\c2ccccc2)C1=O | 5.16 | 5.39 |  |
| 5.59 | 5.19 | 4.90 | 5.34 | 4.95 | 5.25 | CCCC1=C(OCC)C(CCC)(CCC)C(=O)/C(=C(O)\C=C\c2ccccc2)C1=O | 5.37 | 5.46 |  |
| 5.80 | 5.57 | 5.07 | 5.72 | 5.08 | 5.59 | CCCOC1=C(CCC)C(=O)/C(=C(O)/C=C/c2ccccc2)C(=O)C1(CCC)CCC | 5.70 | 5.62 |  |
|  | 5.34 | 5.09 | 5.44 |  | 5.46 | CCCC1=C(OC)C(CCC)(CCC)C(=O)/C(=C(O)\C=C\c2ccccc2)C1=O | 5.43 | 5.47 |  |
| 5.28 | 5.10 | 5.02 | 5.15 | 5.10 | 5.06 | CCCCOC1=C(CCC)C(=O)/C(=C(O)/C=C/c2ccccc2)C(=O)C1(CCC)CCC |  | 5.05 |  |
| 5.04 | 4.97 | 4.77 | 4.95 | 4.81 | 4.82 | CCCC1=C(OCCC(C)C)C(CCC)(CCC)C(=O)/C(=C(O)\C=C\c2ccccc2)C1=O |  | 4.72 |  |

Further lines, the compound ahead of its results:

| Compound | pEC50 (MCF7) | pEC50 (KB) | pEC50 (PC-3) | pEC50 (A549) | pEC50 (HepG2) | pEC50 (HCT-8) | pEC50 (1A9) | pEC50 [1] | also measured |
| --- | --- | --- | --- | --- | --- | --- | --- | --- | --- |
| CCCC1=C(OC)C(CCC)(CCC)C(=O)/C(=C(O)\C=C\c2ccc(I)cc2)C1=O | 5.74 | 5.82 | 5.55 | 5.85 | 5.62 | 5.96 | 5.74 | 5.85 |  |
| CC(=O)O[C@H]1C(=O)[C@@]2(C)[C@H]([C@H](OC(=O)c3ccccc3)[C@]3(O)C[C@H](OC(=O)[C@H](O)[C@@H](NC(=O)c4ccccc4)c4ccccc4)C(C)=C1C3(C)C)[C@]1(OC(C)=O)CO[C@@H]1C[C@@H]2O [PACLITAXEL] | < 7.00 | 8.54 | 8.05 | 8.59 | < 7.00 | < 7.00 | 8.68 | < 7.00 |  |
| COC1=C(C)C(O)=C(C(=O)/C=C/c2ccccc2)C(=O)C1(C)C [DESMOSDUMOTIN C] |  | 4.89 | 4.45 | 4.95 |  | 4.93 | 4.95 | 5.02 |  |
| CCCOC1=C(CCC)C(=O)/C(=C(O)/C=C/c2ccc(I)cc2)C(=O)C1(CCC)CCC | 5.29 | 5.19 | 5.02 | 5.09 | 5.14 | 5.11 |  | 5.21 |  |
| CCCC1(CC=C(C)C)C(=O)C(C(=O)/C=C/c2ccccc2)=C(O)C(CCC)(CCC)C1=O (stereo not drawn) | 5.24 | 5.09 | 5.08 | 5.15 | 5.19 | 5.17 |  | 5.14 |  |
| CC[C@]1(O)C[C@H]2CN(CCc3c([nH]c4ccccc34)[C@@](C(=O)OC)(c3cc4c(cc3OC)N(C=O)[C@H]3[C@@](O)(C(=O)OC)[C@H](OC(C)=O)[C@]5(CC)C=CCN6CC[C@]43[C@@H]65)C2)C1 [VINCRISTINE] | 7.92 | 8.62 | 7.92 | 8.32 | 8.54 | 7.62 |  | < 7.00 |  |
| CCCCC1=C(OC)C(CCCC)(CCCC)C(=O)/C(=C(O)\C=C\c2ccccc2)C1=O | 5.36 | 5.15 | 4.89 | 5.19 | 4.62 | 5.11 | 5.23 | 5.07 |  |
| COC1=C(CC=C(C)C)C(=O)/C(=C(O)/C=C/c2ccccc2)C(=O)C1(CC=C(C)C)CC=C(C)C [3,3,5-TRIPRENYLDESMOSDUMOTIN C] | 5.09 | 4.88 | 4.91 | 4.99 | 4.95 | 4.86 |  | 5.05 |  |
| COC1=C(CC(C)C)C(=O)/C(=C(O)/C=C/c2ccccc2)C(=O)C1(CC(C)C)CC(C)C | 5.43 | 5.10 | 4.91 | 5.36 | 4.84 | 5.12 | 5.10 | 5.09 |  |
| CCCC1=C(OC)C(CCC)(CCC)C(=O)/C(=C(O)\C=C\c2ccc(Br)cc2)C1=O |  | 5.74 | 5.33 | 5.70 |  | 5.59 | 5.72 | 5.74 | Activity [2]: Active; fold change (FC) [3]: 2; fold change (FC) [4]: 2; fold change (FC) [5]: 2; fold change (FC) [6]: 2; fold change (FC) [7]: 2; pEC50 [8]: 6.96; fold change (FC) [9]: 2; fold change (FC) [10]: 2; fold change (FC) [11]: 2; fold change (FC) [12]: 2; fold change (FC) [13]: 2; fold change (FC) [14]: 2; fold change (FC) [15]: 2 |
| COC1=C(CCC(C)C)C(=O)/C(=C(O)/C=C/c2ccccc2)C(=O)C1(CCC(C)C)CCC(C)C | 4.60 | 4.76 |  | 4.74 |  | 4.89 | 4.79 | 4.69 | ED50 (PC-3): inactive; ED50 (HepG2): inactive |
